According to ChEMBL document CHEMBL1157608, “The discovery of 4-{1-[({2,5-dimethyl-4-[4-(trifluoromethyl)benzyl]-3-thienyl}carbonyl)amino]cyclopropyl}benzoic acid (MK-2894), a potent and selective prostaglandin E2 subtype 4 receptor antagonist” (J Med Chem, 2010):

Tests used:
[1] = target: T1, Prostaglandin E2 receptor EP4 subtype (Homo sapiens, UniProt P35408); assay: Displacement of [3H]PGE2 from human EP4 receptor expressed in HEK293-EBNA cells by scintillation counting; assay type: cell-based
Summary of the method: (§1)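 Radioligand binding on membranes from HEK 293(EBNA) clonal lines overexpressing each prostanoid receptor, using the respective 3H-prostaglandin or thromboxane ligand; EP4 binding also run with 10% human serum; Ki as means of at least three experiments (rEP2, rEP3 n = 1).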

[2] = target: Prostaglandin E2 receptor EP2 subtype (Homo sapiens, UniProt P43116); assay: Displacement of [3H]PGE2 from human EP2 receptor expressed in HEK293-EBNA cells by scintillation counting; assay type: cell-based; summary of the method: as §1
[3] = target: T2, Prostaglandin E2 receptor EP1 subtype (Homo sapiens, UniProt P34995); assay: Displacement of [3H]PGE2 from human EP1 receptor expressed in HEK293-EBNA cells by scintillation counting; assay type: cell-based; summary of the method: as §1
T2 sequence (P34995 whole entry): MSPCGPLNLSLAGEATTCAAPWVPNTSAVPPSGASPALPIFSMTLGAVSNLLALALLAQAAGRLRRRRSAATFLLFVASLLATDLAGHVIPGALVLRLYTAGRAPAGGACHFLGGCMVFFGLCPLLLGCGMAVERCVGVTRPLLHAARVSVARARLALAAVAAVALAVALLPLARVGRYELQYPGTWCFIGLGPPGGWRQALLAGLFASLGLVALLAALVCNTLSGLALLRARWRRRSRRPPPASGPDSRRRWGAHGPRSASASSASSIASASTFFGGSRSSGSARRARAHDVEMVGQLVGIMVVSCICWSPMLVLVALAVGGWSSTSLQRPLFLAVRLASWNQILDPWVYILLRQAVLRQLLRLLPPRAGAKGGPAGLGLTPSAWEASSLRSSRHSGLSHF

[4] = target: T3, Prostaglandin E2 receptor EP3 subtype (Homo sapiens, UniProt P43115); assay: Displacement of [3H]PGE2 from human EP3 receptor expressed in HEK293-EBNA cells by scintillation counting; assay type: cell-based; summary of the method: as §1
T3 sequence (P43115 whole entry): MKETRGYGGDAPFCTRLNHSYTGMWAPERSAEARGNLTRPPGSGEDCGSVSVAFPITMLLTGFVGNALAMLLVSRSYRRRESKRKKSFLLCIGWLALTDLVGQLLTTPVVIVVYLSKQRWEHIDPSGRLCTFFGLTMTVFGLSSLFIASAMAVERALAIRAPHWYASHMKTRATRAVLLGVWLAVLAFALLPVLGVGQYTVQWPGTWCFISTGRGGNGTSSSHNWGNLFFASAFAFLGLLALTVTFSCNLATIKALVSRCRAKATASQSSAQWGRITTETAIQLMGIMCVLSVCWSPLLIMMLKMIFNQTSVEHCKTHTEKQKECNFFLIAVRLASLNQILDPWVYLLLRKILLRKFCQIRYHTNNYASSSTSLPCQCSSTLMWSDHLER

[5] = target: T4, Prostaglandin D2 receptor (Homo sapiens, UniProt Q13258); assay: Displacement of [3H]PGD2 from human DP1 receptor expressed in HEK293-EBNA cells by scintillation counting; assay type: cell-based; summary of the method: as §1
T4 sequence (Q13258 whole entry): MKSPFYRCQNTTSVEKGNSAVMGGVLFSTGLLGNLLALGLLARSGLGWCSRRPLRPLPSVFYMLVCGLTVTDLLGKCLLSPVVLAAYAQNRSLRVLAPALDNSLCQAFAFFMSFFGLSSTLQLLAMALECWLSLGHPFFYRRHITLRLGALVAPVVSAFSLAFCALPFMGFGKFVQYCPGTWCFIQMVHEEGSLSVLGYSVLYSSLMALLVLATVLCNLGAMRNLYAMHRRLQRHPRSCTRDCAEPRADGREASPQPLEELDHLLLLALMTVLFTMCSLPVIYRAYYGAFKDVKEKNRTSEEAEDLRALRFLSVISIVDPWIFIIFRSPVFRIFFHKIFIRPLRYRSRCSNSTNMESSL

[6] = target: T5, Prostaglandin D2 receptor 2 (Homo sapiens, UniProt Q9Y5Y4); assay: Displacement of [3H]PGD2 from human DP2 receptor expressed in HEK293-EBNA cells by scintillation counting; assay type: cell-based; summary of the method: as §1
T5 sequence (Q9Y5Y4 whole entry): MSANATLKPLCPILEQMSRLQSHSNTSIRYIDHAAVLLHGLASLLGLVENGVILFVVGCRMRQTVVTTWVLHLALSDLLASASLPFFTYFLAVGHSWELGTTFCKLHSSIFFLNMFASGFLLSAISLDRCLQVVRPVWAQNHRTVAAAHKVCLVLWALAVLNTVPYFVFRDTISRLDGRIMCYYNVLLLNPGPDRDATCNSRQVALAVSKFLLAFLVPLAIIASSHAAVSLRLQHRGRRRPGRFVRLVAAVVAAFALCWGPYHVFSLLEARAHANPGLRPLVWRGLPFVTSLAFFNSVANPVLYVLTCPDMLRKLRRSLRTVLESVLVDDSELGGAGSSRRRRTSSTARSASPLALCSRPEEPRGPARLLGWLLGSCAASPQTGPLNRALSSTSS

Prostacyclin receptor = Prostacyclin receptor (Homo sapiens, UniProt P43119); assay: Displacement of [3H]iloprost from human IP receptor expressed in HEK293-EBNA cells by scintillation counting; assay type: cell-based; summary of the method: as §1
Thromboxane A2 receptor = target: T6, Thromboxane A2 receptor (Homo sapiens, UniProt P21731); assay: Displacement of [3H]SQ29548 from human TP receptor expressed in HEK293-EBNA cells by scintillation counting; assay type: cell-based; summary of the method: as §1
T6 sequence (P21731 whole entry): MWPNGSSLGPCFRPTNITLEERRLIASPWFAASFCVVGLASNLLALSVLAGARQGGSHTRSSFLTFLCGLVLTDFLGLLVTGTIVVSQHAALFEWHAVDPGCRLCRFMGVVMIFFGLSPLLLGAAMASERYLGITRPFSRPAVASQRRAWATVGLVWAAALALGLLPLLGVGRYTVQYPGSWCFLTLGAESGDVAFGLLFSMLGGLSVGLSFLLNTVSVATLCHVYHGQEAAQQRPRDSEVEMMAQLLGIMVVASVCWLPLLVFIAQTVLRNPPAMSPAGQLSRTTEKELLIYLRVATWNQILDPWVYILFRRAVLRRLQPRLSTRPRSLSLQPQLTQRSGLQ

[7] = target: Prostaglandin F2-alpha receptor (Homo sapiens, UniProt P43088); assay: Displacement of [3H]PGF2alpha from human FP receptor expressed in HEK293-EBNA cells by scintillation counting; assay type: cell-based; summary of the method: as §1
[8] = target: T1, Prostaglandin E2 receptor EP4 subtype; assay: Antagonist activity at human EP4 receptor expressed in HEK293 cells assessed as inhibition of PGE2-induced cAMP accumulation by scintillation proximity assay; assay type: functional, cell-based
Summary of the method: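 HEK 293 cells; inhibition of PGE2-induced cAMP accumulation measured, with and without 10% human serum; means of at least three experiments.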

Rattus norvegicus [9] = species on record: Rattus norvegicus; assay: Analgesic activity against complete Freund's adjuvant-induced Sprague-Dawley rat inflammatory pain assessed as inhibition of chronic paw swelling; assay type: functional
Summary of the method: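 Adjuvant-induced arthritis in rats: CFA injected into primary paw on day 0; oral dosing in 0.5% methocel once daily for 9 days starting day 9; secondary paw swelling measured; plasma levels taken 24 h after final dose; n = 7/group; 1-way ANOVA/Dunnett's vs vehicle.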

Rattus norvegicus [10] = assay: Analgesic activity in po dosed Sprague-Dawley rat assessed as inhibition of carrageenan-induced mechanical hyperalgesia relative to control; assay type: functional
Summary of the method: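 SD rats given subplantar carrageenan; compound dosed orally as a single dose; mechanical hyperalgesia read at 3 h post carrageenan, 1 h post dose; inhibition expressed vs vehicle control; n = 10-20/group; 1-way ANOVA/Dunnett's.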

Sequence of Prostaglandin F2-alpha receptor (P43088 whole entry): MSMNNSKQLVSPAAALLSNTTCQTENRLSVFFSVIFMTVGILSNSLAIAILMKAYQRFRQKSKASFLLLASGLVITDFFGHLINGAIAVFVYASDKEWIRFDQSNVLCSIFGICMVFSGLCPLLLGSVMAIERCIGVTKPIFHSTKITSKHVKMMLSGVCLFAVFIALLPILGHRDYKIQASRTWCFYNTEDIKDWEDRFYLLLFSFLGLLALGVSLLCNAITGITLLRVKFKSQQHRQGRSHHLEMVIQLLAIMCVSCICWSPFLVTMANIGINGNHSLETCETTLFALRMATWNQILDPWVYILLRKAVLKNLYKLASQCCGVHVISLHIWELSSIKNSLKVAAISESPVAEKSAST
T1 sequence (P35408 whole entry): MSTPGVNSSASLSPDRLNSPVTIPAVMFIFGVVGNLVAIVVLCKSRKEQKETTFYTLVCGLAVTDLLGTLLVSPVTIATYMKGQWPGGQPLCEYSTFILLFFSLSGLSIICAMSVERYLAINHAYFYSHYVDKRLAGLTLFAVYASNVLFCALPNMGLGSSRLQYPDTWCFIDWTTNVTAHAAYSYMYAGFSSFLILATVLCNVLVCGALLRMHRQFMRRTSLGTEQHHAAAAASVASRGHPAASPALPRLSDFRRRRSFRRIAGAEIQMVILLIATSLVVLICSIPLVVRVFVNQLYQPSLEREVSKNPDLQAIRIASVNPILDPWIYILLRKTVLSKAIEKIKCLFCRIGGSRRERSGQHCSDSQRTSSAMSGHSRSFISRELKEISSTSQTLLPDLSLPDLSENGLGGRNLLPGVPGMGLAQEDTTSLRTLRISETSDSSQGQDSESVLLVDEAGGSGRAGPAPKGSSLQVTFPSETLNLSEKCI
Sequence of Prostacyclin receptor (P43119 whole entry): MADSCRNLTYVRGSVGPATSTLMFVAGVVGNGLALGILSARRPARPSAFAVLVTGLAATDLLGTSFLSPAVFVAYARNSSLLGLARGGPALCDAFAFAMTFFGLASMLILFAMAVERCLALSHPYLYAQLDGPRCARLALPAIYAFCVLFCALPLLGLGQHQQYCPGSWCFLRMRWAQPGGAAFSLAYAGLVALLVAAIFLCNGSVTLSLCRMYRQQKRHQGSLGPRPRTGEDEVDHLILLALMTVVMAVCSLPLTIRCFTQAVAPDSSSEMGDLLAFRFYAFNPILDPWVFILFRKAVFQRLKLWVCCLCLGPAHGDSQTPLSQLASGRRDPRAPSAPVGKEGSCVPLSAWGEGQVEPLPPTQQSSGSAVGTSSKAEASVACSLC
Sequence of Prostaglandin E2 receptor EP2 subtype (P43116 whole entry): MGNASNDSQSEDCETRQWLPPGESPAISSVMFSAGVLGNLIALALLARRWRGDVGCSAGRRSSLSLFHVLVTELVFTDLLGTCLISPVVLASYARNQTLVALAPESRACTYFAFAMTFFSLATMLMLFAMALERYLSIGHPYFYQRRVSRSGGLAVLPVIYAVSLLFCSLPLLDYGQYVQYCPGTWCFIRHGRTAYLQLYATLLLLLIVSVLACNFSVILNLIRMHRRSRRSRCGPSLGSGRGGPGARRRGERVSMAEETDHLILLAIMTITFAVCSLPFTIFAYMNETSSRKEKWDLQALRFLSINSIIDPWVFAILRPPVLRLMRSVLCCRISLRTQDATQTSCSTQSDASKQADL

Structure (SMILES) | Ki [1] [µM] | Ki [2] [µM] | Ki [3] [µM] | Ki [4] [µM] | Ki [5] [µM] | Ki [6] [µM] | Ki (Prostacyclin receptor) [µM] | Ki (Thromboxane A2 receptor) [µM] | Ki [7] [µM] | IC50 [8] [µM] | ED50 (Rattus norvegicus [9]) | inhibition (INH) (Rattus norvegicus [10]) [%]
C[C@H](NC(=O)c1cscc1Cc1cccc(Cl)c1)c1ccc(C(=O)O)cc1 | 0.0064 | 0.016 | > 7.28 | > 7.28 | > 7.28 | > 7.28 | > 7.28 | > 7.28 | > 7.28 | 0.012 | – | –
COc1cccc(OC)c1C1(C(=O)NS(=O)(=O)Cc2ccc(N3Cc4c(c(OCC(F)(F)F)c5cccnc5c4OCC(F)(F)F)C3=O)c(C)c2)CC1 | – | – | – | – | – | – | – | – | – | – | 0.003 mg/kg/day | –
CS(=O)(=O)c1ccc(C2=C(c3ccccc3)C(=O)OC2)cc1 [ROFECOXIB] | – | – | – | – | – | – | – | – | – | – | 0.7 mg/kg | –
C[C@H](NC(=O)c1c(Cl)sc(Cl)c1Cc1cccc(Cl)c1)c1ccc(C(=O)O)cc1 | – | 0.746 | > 0.456 | > 0.456 | > 0.456 | > 0.456 | > 0.456 | > 0.456 | > 0.456 | 0.0036 | – | –
CS(=O)(=O)c1ccc(C2=C(c3ccc(F)c(F)c3)C(=O)OC2)cc1 | – | – | – | – | – | – | – | – | – | – | 0.5 mg/kg | 70
O=C(O)c1ccc(CNC(=O)c2c(Cl)sc(Cl)c2Cc2cccc(Cl)c2)cc1 | 0.00072 | 0.043 | > 0.628 | > 0.628 | > 0.628 | > 0.628 | > 0.628 | > 0.628 | > 0.628 | 0.0016 | – | –

Further lines, with some results ahead:

Ki [1] [µM] | Ki [2] [µM] | Ki [3] [µM] | Ki [4] [µM] | Ki [5] [µM] | Ki [6] [µM] | Ki (Prostacyclin receptor) [µM] | Ki (Thromboxane A2 receptor) [µM] | Ki [7] [µM] | IC50 [8] [µM] | Structure (SMILES) | ED50 (Rattus norvegicus [9]) | inhibition (INH) (Rattus norvegicus [10]) [%]
0.0025 | 0.8 | > 3.46 | > 3.46 | > 3.46 | > 3.46 | > 3.46 | > 3.46 | > 3.46 | 0.0047 | Cc1sc(C)c(C(=O)N[C@@H](C)c2ccc(C(=O)O)cc2)c1Cc1cccc(C(F)(F)F)c1 | – | –
0.0029 | 0.202 | > 2.12 | > 2.12 | > 2.12 | > 2.12 | > 2.12 | > 2.12 | > 2.12 | 0.0054 | Cc1sc(C)c(C(=O)N[C@@H](C)c2ccc(C(=O)O)cc2)c1Cc1ccc(Cl)cc1 | – | –
0.00063 | > 29 | > 0.501 | > 0.501 | > 0.501 | > 0.501 | > 0.501 | > 0.501 | > 0.501 | 0.0023 | Cc1sc(C)c(C(=O)NC2(c3ccc(-c4nn[nH]n4)cc3)CC2)c1Cc1ccc(C(F)(F)F)cc1 | – | –
– | 0.467 | > 2.23 | > 2.23 | > 2.23 | > 2.23 | > 2.23 | > 2.23 | > 2.23 | 0.0086 | Cc1sc(C)c(C(=O)N[C@@H](C)c2ccc(C(=O)O)cc2)c1Cc1cccc(Cl)c1 | – | –
– | 1.19 | > 5.47 | > 5.47 | > 5.47 | > 5.47 | > 5.47 | > 5.47 | > 5.47 | 0.0045 | Cc1sc(C)c(C(=O)N[C@@H](C)c2ccc(C(=O)O)cc2)c1Cc1ccc(C(F)(F)F)cc1 | – | –
0.00087 | 0.384 | > 0.224 | > 0.224 | > 0.224 | > 0.224 | > 0.224 | > 0.224 | > 0.224 | 0.0018 | C[C@@H](NC(=O)c1c(Cl)sc(Cl)c1Cc1cccc(Cl)c1)c1ccc(C(=O)O)cc1 | – | –
0.00075 | > 29.1 | > 4.99 | > 4.99 | > 4.99 | > 4.99 | > 4.99 | > 4.99 | > 4.99 | – | Cc1sc(C)c(C(=O)NC2(c3ccc(C(=O)O)cc3)CC2)c1Cc1cccc(C(F)(F)F)c1 | – | –
